Results as given in ChEMBL document CHEMBL4350961, “Discovery of Pyrrolo[3,2- d]pyrimidin-4-one Derivatives as a New Class of Potent and Cell-Active Inhibitors of P300/CBP-Associated Factor Bromodomain” (J Med Chem, 2019).
Active and inactive are the calls of the source. The calls are words filed in the database; no cut-off is given here.

Legend:
[1] = biological target: High affinity nerve growth factor receptor (Homo sapiens) (UniProt P04629); assay: Inhibition of human TrkA (440 to end residues) using KKKSPGEYVNIEFG as substrate measured after 40 mins in presence of [gamma33P]ATP by scintillation counting method
[2] = biological target: Serine/threonine-protein kinase TAO2 (Homo sapiens) (UniProt Q9UL54); assay: Inhibition of human TAO2 (1 to 320 residues) using myelin basic protein as substrate measured after 40 mins in presence of [gamma33P]ATP by scintillation counting method
[3] = biological target: Tyrosine-protein kinase Lck (Homo sapiens) (UniProt P06239); assay: Inhibition of recombinant full-length human activated Lck at 10 uM using KVEKIGEGTYGVVYK as substrate measured after 40 mins in presence of [gamma33P]ATP by scintillation counting method
[4] = biological target: Serine/threonine-protein kinase D2 (Homo sapiens) (UniProt Q9BZL6); assay: Inhibition of recombinant full-length human PKD2 at 10 uM using KKLNRTLSVA as substrate measured after 40 mins in presence of [gamma33P]ATP by scintillation counting method
[5] = biological target: Protein kinase C beta type (Homo sapiens) (UniProt P05771); assay: Inhibition of recombinant human PKCbeta2 (2 to end residues) at 10 uM using histone H1 as substrate measured after 40 mins in presence of [gamma33P]ATP by scintillation counting method
[6] = tested on: Homeodomain-interacting protein kinase 2 (Homo sapiens), Q9H2X6 [UNDEFINED MUTATION]; assay: Inhibition of recombinant human HIPK2 I471N mutant (165 to 564 residues) at 10 uM using myelin basic protein as substrate measured after 40 mins in presence of [gamma33P]ATP by scintillation counting method
[7] = tested on: Tyrosine-protein kinase ABL1 (Homo sapiens), P00519 [Y253F]; assay: Inhibition of recombinant human ABL Y253F mutant (27 to end residues) at 10 uM using EAIYAAPFAKKK as substrate measured after 40 mins in presence of [gamma33P]ATP by scintillation counting method
[8] = biological target: CREB-binding protein (Homo sapiens) (UniProt Q92793); assay: Binding affinity to human partial length CREBBP (R1081 to G1197 residues) expressed in bacterial expression system at 1 uM by BROMOscan assay
Outline: (§1)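 BROMOscan bromodomain cross-screen run by an outside service, compound at 1 µM against 32 recombinant bromodomains. Binding given as percent of control.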

[9] = biological target: Mitogen-activated protein kinase kinase kinase 10 (Homo sapiens) (UniProt Q02779); assay: Inhibition of recombinant human MLK2 (1 to 449 residues) at 10 uM using myelin basic protein as substrate measured after 40 mins in presence of [gamma33P]ATP by scintillation counting method
[10] = biological target: Bromodomain testis-specific protein (Homo sapiens) (UniProt Q58F21); assay: Binding affinity to human partial length BRDT bromodomain 1 (N21 to E137 residues) expressed in bacterial expression system at 1 uM by BROMOscan assay; outline: as §1
[11] = biological target: Tyrosine-protein kinase HCK (Homo sapiens) (UniProt P08631); assay: Inhibition of recombinant human HCK (230 to 497 residues) at 10 uM using Cdc2 peptide as substrate measured after 40 mins in presence of [gamma33P]ATP by scintillation counting method
[12] = biological target: Myotonin-protein kinase (Homo sapiens) (UniProt Q09013); assay: Inhibition of recombinant human DMPK (1 to 549 residues) at 10 uM using KKSRGDYMTMQIG as substrate measured after 40 mins in presence of [gamma33P]ATP by scintillation counting method
[13] = biological target: Serine/threonine-protein kinase PAK 4 (Homo sapiens) (UniProt O96013); assay: Inhibition of recombinant human PAK4 (295 to end residues) at 10 uM using myelin basic protein as substrate measured after 40 mins in presence of [gamma33P]ATP by scintillation counting method
[14] = biological target: Mitogen-activated protein kinase 14 (Homo sapiens) (UniProt Q16539); assay: Inhibition of recombinant full-length human SAPK2a at 10 uM using myelin basic protein as substrate measured after 40 mins in presence of [gamma33P]ATP by scintillation counting method
[15] = biological target: cGMP-dependent protein kinase 2 (Homo sapiens) (UniProt Q13237); assay: Inhibition of recombinant full-length human PRKG2 at 10 uM using KKLRRTLSFAEPG as substrate measured after 40 mins in presence of [gamma33P]ATP by scintillation counting method
[16] = biological target: Tyrosine-protein kinase Lyn (Mus musculus) (UniProt P25911); assay: Inhibition of mouse Lyn at 10 uM
[17] = biological target: Bromodomain-containing protein 4 (Homo sapiens) (UniProt O60885); assay: Binding affinity to human partial length BRD4 bromodomain 1 long isoform (N44 to E168 residues) expressed in bacterial expression system at 1 uM by BROMOscan assay; outline: as §1
[18] = biological target: Transcription intermediary factor 1-alpha (Homo sapiens) (UniProt O15164); assay: Binding affinity to human N-terminal His-tagged TRIM24 assessed as change in melting temperature at 10 uM by SYPRO orange dye-based fluorescence assay
Outline: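 Thermal shift with His-tagged human bromodomain at 2 μM final in 10 mM HEPES pH 7.5, 500 mM NaCl. Compound at 10 μM final with 0.1% DMSO; SYPRO Orange at 1:1000. Equilibrated 3 min at 25 °C, then heated from 25 to 95 °C at 1 °C/min. Melting temperature shift taken from fluorescence; at least duplicate.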

[19] = tested on: Serine/threonine-protein kinase Chk2 (Homo sapiens), O96017 [R145W]; assay: Inhibition of recombinant human CHK2 R145W mutant (5 to end residues) at 10 uM using KKKVSRSGLYRSPSMPENLNRPR as substrate measured after 40 mins in presence of [gamma33P]ATP by scintillation counting method
[20] = biological target: Dual specificity tyrosine-phosphorylation-regulated kinase 3 (Homo sapiens) (UniProt O43781); assay: Inhibition of recombinant full-length human DYRK3 at 10 uM using RRRFRPASPLRGPPK as substrate measured after 40 mins in presence of [gamma33P]ATP by scintillation counting method
[21] = biological target: Serine/threonine-protein kinase SIK3 (Homo sapiens) (UniProt Q9Y2K2); assay: Inhibition of human SIK3 (1 to 307 residues) using KKKVSRSGLYRSPSMPENLNRPR as substrate measured after 40 mins in presence of [gamma33P]ATP by scintillation counting method
Outline: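 Kinase panel of 422 kinases screened by Eurofins KinaseProfiler at a single test-compound concentration of 10 µM.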

[22] = biological target: Serine/threonine-protein kinase TBK1 (Homo sapiens) (UniProt Q9UHD2); assay: Inhibition of recombinant full-length human TBK1 at 10 uM using KRRRALS(p)VASLPGL as substrate measured after 40 mins in presence of [gamma33P]ATP by scintillation counting method
[23] = biological target: NT-3 growth factor receptor (Homo sapiens) (UniProt Q16288); assay: Inhibition of human TrkC (510 to end residues) using GEEPLYWSFPAKKK as substrate measured after 40 mins in presence of [gamma33P]ATP by scintillation counting method

Sequence of Tyrosine-protein kinase Lyn (Mus musculus) (P25911 whole entry, the tested form may be a part, canonical isoform): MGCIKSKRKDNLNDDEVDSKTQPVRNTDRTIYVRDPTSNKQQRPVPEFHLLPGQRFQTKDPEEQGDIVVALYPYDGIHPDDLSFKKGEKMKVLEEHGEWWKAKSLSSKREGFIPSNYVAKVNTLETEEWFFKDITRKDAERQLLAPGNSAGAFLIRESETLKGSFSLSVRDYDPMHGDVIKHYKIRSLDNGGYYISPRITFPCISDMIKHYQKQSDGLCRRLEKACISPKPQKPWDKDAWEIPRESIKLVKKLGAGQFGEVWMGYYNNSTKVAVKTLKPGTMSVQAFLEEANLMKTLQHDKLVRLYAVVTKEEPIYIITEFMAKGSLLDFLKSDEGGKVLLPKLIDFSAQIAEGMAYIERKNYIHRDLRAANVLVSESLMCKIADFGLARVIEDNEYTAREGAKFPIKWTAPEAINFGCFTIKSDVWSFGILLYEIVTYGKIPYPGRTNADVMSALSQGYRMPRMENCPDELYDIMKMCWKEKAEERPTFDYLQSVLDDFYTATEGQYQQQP
Sequence of Homeodomain-interacting protein kinase 2 (Homo sapiens), Q9H2X6 [UNDEFINED MUTATION] (Q9H2X6 whole entry, looked up, stated change not applied, the tested form may be a part): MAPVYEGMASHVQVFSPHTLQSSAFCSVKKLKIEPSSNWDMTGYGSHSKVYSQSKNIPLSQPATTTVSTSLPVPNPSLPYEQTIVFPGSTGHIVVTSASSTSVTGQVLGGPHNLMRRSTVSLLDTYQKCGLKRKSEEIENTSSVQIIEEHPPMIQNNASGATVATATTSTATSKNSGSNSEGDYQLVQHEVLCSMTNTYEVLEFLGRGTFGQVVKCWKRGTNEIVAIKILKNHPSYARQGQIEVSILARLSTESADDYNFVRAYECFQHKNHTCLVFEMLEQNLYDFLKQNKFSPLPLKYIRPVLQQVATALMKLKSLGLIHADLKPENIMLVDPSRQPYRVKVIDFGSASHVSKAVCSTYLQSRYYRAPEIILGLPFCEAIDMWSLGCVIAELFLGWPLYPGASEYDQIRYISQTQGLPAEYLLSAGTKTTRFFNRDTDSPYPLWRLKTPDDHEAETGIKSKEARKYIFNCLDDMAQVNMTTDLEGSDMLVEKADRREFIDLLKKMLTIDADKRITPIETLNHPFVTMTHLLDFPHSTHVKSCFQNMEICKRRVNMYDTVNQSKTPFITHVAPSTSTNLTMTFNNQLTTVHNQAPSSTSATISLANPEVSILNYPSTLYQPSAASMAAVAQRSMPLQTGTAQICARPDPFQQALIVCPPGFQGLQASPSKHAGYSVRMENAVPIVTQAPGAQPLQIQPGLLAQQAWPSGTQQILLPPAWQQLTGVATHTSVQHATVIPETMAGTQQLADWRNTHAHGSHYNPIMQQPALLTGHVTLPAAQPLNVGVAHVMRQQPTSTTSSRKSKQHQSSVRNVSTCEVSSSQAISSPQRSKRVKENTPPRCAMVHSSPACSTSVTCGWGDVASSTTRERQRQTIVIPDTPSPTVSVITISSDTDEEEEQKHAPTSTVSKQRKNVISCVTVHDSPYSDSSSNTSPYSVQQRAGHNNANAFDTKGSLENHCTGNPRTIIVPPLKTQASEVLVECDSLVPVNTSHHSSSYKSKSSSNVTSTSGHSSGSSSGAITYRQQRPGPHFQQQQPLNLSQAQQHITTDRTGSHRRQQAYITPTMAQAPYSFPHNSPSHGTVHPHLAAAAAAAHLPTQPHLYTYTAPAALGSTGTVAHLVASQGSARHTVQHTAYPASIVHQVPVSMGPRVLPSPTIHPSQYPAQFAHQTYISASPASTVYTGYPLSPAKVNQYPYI
Sequence of CREB-binding protein (Homo sapiens) (Q92793 2-2442 limits assumed): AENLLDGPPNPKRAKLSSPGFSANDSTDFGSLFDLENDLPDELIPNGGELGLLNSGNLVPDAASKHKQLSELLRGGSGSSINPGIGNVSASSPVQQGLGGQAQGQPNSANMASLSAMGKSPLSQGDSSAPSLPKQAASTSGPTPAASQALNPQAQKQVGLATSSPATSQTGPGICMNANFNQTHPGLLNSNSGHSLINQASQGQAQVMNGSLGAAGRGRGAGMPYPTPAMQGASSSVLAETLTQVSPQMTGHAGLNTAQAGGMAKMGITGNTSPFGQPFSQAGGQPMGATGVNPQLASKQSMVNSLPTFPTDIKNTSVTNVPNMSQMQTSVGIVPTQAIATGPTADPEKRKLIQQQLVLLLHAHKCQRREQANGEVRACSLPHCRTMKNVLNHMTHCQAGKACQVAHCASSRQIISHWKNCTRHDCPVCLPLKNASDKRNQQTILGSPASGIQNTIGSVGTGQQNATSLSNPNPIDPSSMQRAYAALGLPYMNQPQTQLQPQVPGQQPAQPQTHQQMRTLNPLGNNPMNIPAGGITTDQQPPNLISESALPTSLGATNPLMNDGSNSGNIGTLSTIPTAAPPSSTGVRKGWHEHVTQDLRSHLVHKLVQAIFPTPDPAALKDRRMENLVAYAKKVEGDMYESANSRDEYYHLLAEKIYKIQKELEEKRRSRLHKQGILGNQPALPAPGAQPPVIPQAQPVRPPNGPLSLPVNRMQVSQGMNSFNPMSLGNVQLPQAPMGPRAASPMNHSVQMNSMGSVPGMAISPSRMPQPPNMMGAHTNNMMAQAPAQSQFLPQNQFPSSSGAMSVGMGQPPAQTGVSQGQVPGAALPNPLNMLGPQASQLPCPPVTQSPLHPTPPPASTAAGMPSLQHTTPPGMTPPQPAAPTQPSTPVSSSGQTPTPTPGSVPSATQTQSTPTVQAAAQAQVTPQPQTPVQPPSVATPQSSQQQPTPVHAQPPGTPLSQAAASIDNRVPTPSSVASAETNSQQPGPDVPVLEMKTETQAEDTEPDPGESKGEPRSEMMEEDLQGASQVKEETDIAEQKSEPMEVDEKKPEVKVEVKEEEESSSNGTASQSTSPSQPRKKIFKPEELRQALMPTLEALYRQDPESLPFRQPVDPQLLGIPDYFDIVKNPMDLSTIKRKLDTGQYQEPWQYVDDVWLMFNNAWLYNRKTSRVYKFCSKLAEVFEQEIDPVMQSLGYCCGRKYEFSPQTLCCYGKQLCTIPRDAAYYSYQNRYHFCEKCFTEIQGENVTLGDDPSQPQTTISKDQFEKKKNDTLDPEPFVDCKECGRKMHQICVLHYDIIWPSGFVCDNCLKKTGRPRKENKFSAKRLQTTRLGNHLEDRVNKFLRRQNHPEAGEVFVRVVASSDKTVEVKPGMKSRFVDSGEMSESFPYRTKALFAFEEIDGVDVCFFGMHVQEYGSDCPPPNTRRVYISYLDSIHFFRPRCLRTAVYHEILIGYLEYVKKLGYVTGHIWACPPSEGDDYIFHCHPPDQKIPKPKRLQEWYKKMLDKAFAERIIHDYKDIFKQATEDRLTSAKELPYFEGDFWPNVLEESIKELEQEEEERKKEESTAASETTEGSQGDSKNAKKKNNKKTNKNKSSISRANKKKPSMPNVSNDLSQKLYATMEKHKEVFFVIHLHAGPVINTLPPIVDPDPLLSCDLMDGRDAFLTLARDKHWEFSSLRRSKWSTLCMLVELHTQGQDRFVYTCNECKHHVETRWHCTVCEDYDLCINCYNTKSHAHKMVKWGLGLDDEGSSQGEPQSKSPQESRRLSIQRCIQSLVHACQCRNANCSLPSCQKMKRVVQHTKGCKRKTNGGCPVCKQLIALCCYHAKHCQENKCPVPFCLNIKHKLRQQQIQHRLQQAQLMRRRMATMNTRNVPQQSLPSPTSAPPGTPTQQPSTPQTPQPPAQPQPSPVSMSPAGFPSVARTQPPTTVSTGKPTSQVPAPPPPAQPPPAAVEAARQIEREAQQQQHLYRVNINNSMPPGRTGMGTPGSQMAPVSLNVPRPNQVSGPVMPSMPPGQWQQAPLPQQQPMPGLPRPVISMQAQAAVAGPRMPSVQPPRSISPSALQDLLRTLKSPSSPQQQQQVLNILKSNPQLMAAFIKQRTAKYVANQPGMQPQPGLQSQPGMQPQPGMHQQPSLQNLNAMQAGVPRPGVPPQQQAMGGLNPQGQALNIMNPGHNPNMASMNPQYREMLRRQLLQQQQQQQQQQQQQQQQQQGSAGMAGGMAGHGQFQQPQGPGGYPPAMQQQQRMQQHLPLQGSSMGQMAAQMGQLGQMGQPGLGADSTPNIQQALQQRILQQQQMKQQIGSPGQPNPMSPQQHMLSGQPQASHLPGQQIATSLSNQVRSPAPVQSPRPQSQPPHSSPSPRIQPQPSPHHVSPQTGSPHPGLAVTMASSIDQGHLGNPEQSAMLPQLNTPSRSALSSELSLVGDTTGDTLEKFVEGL
Sequence of Tyrosine-protein kinase HCK (Homo sapiens) (P08631 2-526 limits assumed): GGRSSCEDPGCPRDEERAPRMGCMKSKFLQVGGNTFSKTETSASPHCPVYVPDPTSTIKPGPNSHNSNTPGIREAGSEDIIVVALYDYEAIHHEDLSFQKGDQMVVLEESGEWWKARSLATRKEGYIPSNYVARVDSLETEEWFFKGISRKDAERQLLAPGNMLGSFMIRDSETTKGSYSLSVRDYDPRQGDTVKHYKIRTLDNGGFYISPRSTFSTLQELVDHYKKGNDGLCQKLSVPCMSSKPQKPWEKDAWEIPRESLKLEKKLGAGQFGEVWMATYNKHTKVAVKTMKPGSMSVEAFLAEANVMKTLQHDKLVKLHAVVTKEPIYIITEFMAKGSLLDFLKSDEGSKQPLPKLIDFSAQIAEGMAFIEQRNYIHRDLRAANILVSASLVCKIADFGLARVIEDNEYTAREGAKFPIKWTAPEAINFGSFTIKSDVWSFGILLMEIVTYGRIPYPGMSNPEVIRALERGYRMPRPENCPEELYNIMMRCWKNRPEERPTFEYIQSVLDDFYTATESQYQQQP
Sequence of Mitogen-activated protein kinase 14 (Homo sapiens) (Q16539 whole entry): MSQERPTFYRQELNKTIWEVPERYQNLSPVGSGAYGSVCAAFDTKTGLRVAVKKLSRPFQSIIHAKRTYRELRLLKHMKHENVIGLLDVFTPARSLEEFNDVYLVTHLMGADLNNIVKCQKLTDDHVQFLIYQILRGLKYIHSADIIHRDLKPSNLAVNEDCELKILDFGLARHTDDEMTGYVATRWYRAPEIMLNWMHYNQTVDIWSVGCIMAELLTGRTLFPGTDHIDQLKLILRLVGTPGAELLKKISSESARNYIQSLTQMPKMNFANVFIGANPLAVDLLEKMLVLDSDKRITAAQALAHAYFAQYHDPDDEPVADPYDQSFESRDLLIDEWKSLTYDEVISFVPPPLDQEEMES

For CN1C[C@H](Nc2nc3cc[nH]c3c(=O)n2C)C[C@H](c2ccc3c(c2)OCCO3)C1, the inhibition [1] was “inactive”, the inhibition [2] was “inactive” and the inhibition [3] was “inactive”. For the same molecule, the inhibition [4] was “inactive”, the inhibition [5] was “inactive” and the inhibition [6] was “inactive”. For the same molecule, the inhibition [7] was “inactive”, the Activity [8] was “inactive” and the inhibition [9] was “inactive”. For the same molecule, the Activity [10] was “inactive”, the inhibition [11] was “inactive” and the inhibition [12] was “inactive”. The inhibition [13] was “inactive”, the inhibition [14] was “inactive” and the inhibition [15] was “inactive”. The inhibition [16] was “inactive”, the Activity [17] was “inactive” and the ΔTm [18] was -0.3 °C. The inhibition [19] was “inactive”, the inhibition [20] was “inactive” and the inhibition [21] was “inactive”. For the same molecule, the inhibition [22] was “inactive” and the inhibition [23] was “inactive”.
